Laboratory results from paper PMC8716398 (Biochemical and Biophysical Research Communications, 2021).
Like-named read-outs stand apart in the source and are kept apart here.

What was measured:
3CLpro [1] = molecular target: T1, 3CLpro (Severe acute respiratory syndrome coronavirus 2, UniProt P0DTD1); type: biochemical, SARS-CoV-2
3CLpro [2] = molecular target: T1, 3CLpro; assay: biochemical; type: binding, SARS-CoV-2
3CLpro of SARS-CoV-2 [3] = molecular target: T2, 3CLpro of SARS-CoV-2 (Severe acute respiratory syndrome coronavirus 2, UniProt P0DTD1); assay: Enzyme activity assay, hydrolytic activity of 3CLpro; type: biochemical
3CLpro of SARS-CoV-2 [4] = molecular target: T2, 3CLpro of SARS-CoV-2; assay: Analysis of inhibition type; type: biochemical
Papain = molecular target: T3, Papain (Carica papaya, UniProt P00784); assay: Enzyme activity assay, hydrolytic activity of Papain; type: biochemical
T3 sequence (P00784 134-345): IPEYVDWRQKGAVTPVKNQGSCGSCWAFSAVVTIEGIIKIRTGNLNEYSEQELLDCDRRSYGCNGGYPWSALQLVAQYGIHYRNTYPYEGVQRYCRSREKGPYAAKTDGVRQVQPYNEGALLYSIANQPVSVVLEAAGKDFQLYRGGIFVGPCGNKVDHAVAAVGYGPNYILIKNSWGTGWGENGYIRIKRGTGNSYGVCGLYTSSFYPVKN

3CLpro [5] = molecular target: T1, 3CLpro; assay: Isothermal titration calorimetry; design: species or system SARS-CoV-2; settings: KD of the secondary binding, ITC, two sets of independent sites model, 25 °C
Summary of the method: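 ITC was run at 25 °C in 10 mM HEPES pH 7.4 containing 2% DMSO. Test compound (2 mM, syringe) was injected stepwise into 40 μM 3CLpro in the cell, with 120 s between injections. A matching titration into buffer alone was subtracted. Integrated peak areas were fitted with a two-sets-of-independent-sites model.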

3CLpro [6] = molecular target: T1, 3CLpro; assay: Surface plasmon resonance; type: binding, SARS-CoV-2; settings: SPR, heterogeneous ligand model
Proteinase K = Proteinase K (Parengyodontium album, UniProt P06873); assay: Enzyme activity assay, hydrolytic activity of Proteinase K; type: biochemical
[7] = HTS of ∼6000 compounds at 16.7 μM

Chain of Proteinase K (P06873 106-384): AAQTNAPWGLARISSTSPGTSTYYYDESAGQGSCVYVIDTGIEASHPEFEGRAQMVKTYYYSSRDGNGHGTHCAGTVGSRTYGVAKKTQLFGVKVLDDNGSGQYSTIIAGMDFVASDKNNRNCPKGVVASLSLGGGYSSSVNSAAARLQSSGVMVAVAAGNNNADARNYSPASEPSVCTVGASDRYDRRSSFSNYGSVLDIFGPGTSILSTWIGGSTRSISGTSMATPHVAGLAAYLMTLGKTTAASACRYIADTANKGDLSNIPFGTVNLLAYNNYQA

## CCN(CC)C(=S)SSC(=S)N(CC)CC [Disulfiram]
3CLpro [1]; [7]
  HTS outcome (potential 3CLpro inhibitor): screened out

## CC(C)=CC[C@@H](O)C1=CC(=O)c2c(O)ccc(O)c2C1=O [Shikonin]
3CLpro [1]; [7]
  HTS outcome (potential 3CLpro inhibitor): screened out

## Cn1sc(=O)n(Cc2ccccc2)c1=O [TDZD-8]
3CLpro [1]; [7]
  HTS outcome (potential 3CLpro inhibitor): screened out

## O=C(O)c1ccccc1-c1c2cc(Br)c(=O)cc-2oc2[c]([Hg+])c(O)c(Br)cc12 [Merbromin]
3CLpro [2]
  Kd: 11.8 ± 0.98 µM
3CLpro of SARS-CoV-2 [3]
  IC50: 2.7 ± 0.17 µM
3CLpro of SARS-CoV-2 [4]
  Ki: 3.93 ± 1.41 µM
3CLpro of SARS-CoV-2 [4]; mixed model inhibition, global fit Eqn. (4)
  mixed constant (Alpha): 3.77 ± 3.96
Papain
  IC50: 8.03 µM
3CLpro [5]
  Kd: 67.8 µM
3CLpro [6]; first set
  ka1: 694.6 ± 2.61 M⁻¹ s⁻¹
  kd1: 1.25 ± 0.01 × 10^−3 s^−1
3CLpro [6]; second set
  ka2: 646.7 ± 3.98 M⁻¹ s⁻¹
  kd2: 16.25 ± 0.08 × 10^−3 s^−1
Proteinase K
  IC50: > 70 µM

## O=c1c2ccccc2[se]n1-c1ccccc1 [Ebselen]
3CLpro [1]
  HTS outcome (potential 3CLpro inhibitor): screened out

## O=c1sn(-c2cccc3ccccc23)c(=O)n1Cc1ccccc1 [Tideglusib]
3CLpro [1]; [7]
  HTS outcome (potential 3CLpro inhibitor): screened out

## CCC(C)SSc1ncc[nH]1 (centres unmarked) [PX-12]
3CLpro [1]
  HTS outcome (potential 3CLpro inhibitor): screened out
